# Data taken from ChEMBL document CHEMBL4130469, “C-Methylated Flavonoid Glycosides from Pentarhizidium orientale Rhizomes and Their Inhibitory Effects on the H1N1 Influenza Virus” (J Nat Prod, 2017).
# Experiments:
# Influenza A virus = test: Antiviral activity against Influenza A virus (A/PR/8/34 (H1N1)) infected in MDCK cells assessed as reduction in virus-induced cytopathic effect after 3 days by MTT assay; type: functional, organism-based; details: A/Puerto Rico/8/1934(H1N1), 72 h
# In short: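 MDCK cells grown in DMEM with 10% FBS at 37 °C and 5% CO2, seeded at 1 × 10^5 cells/well, and cultured 24 h. Infected 2 h in DMEM with 0.15 μg/mL trypsin and 5 μg/mL BSA, then given DMEM with 10 μg/mL trypsin and a range of compound concentrations, in triplicate. After 3 days, MTT (2 mg/mL) added for 4 h at 37 °C; formazan dissolved in DMSO, A550 read; EC50.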
# [1] = Inhibition of neuraminidase activity in H9N2 A/chicken/Korea/01210/2001 infected in MDCK cells using 4-MU-NANA as substrate pretreated for 30 mins followed by substrate addition measured after 2 hrs by fluorescence assay; type: cell-based, H9N2 subtype; details: Influenza A virus, A/chicken/Korea/01210/2001, MDCK
# [2] = Cytotoxicity against MDCK cells after 2 days by MTT assay; type: cell-based, Canis lupus familiaris; details: dog
# In short: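 Uninfected MDCK cells seeded at 1 × 10^5 cells/well and grown 24 h. Washed with PBS, then exposed to graded compound concentrations in fresh DMEM, each in triplicate, for 2 days. Viability by MTT (2 mg/mL), 4 h further incubation; CC50.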
# [3] = biological target: Neuraminidase (Influenza A virus (A/Puerto Rico/8/1934(H1N1)), UniProt P03468); test: Inhibition of neuraminidase activity in Influenza A virus (A/PR/8/34 (H1N1)) infected in MDCK cells using 4-MU-NANA as substrate pretreated for 30 mins followed by substrate addition measured after 2 hrs by fluorescence assay; type: cell-based
# Chain of Neuraminidase (Influenza A virus (A/Puerto Rico/8/1934(H1N1)), UniProt P03468) (P03468 whole entry): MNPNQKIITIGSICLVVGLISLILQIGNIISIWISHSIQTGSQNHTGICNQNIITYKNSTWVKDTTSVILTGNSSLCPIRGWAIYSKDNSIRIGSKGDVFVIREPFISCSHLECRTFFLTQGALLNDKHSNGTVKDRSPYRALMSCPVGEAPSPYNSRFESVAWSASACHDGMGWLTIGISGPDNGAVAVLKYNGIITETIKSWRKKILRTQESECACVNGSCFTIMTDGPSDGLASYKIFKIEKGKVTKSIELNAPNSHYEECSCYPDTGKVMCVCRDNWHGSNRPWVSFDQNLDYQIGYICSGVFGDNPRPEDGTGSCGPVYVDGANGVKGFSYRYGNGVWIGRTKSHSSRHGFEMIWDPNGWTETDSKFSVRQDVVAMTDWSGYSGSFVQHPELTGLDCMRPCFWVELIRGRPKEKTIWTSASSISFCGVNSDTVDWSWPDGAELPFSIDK
compound,measurement,setting,value
Cc1c(O)c(C)c2c(c1O)C(=O)C[C@@H](c1ccccc1O)O2,EC50,Influenza A virus,22.9 µM
same,IC50,[1],24.1 µM
same,CC50 at 48 h,[2],> 100 µM
same,IC50,[3],23.9 µM
COc1ccc(O)c([C@@H]2CC(=O)c3c(O)c(C)c(O)c(C)c3O2)c1,EC50,Influenza A virus,23 µM
same,IC50,[1],24.6 µM
same,CC50 at 48 h,[2],> 100 µM
same,IC50,[3],24.5 µM
COc1ccc([C@@H]2CC(=O)c3c(O)c(C)c(O)c(C)c3O2)cc1,EC50,Influenza A virus,26.9 µM
same,IC50,[1],27.2 µM
same,CC50 at 48 h,[2],> 100 µM
same,IC50,[3],25.2 µM
COc1cc(O)cc([C@@H]2CC(=O)c3c(O)c(C)c(O)c(C)c3O2)c1,EC50,Influenza A virus,21.4 µM
same,IC50,[1],23.1 µM
same,CC50 at 48 h,[2],> 100 µM
same,IC50,[3],24.4 µM
Cc1c(O)c(C)c2c(c1O)C(=O)C[C@@H](c1ccccc1)O2 [DEMETHOXYMATTEUCINOL],EC50,Influenza A virus,30.7 µM
same,IC50,[1],31.3 µM
same,CC50 at 48 h,[2],77.6 µM
same,IC50,[3],30.3 µM
CCOC(=O)C1=C[C@@H](OC(CC)CC)[C@H](NC(C)=O)[C@@H](N)C1 [OSELTAMIVIR],EC50,Influenza A virus,0.6 µM
same,IC50,[1],0.0191 µM
